# Source: ChEMBL document CHEMBL3259740, “Design, synthesis and evaluation of novel diaryl urea derivatives as potential antitumor agents” (Eur J Med Chem, 2014)
# Experiments:
# MX1 = test: Cytotoxicity against human MX1 cells assessed as growth inhibition after 120 hrs by MTT assay; format: functional, cell-based; conditions: MX1, 120 h
# Outline: (§1)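 Cells kept in DMEM with 10% FBS, penicillin and streptomycin at 37 °C, 5% CO2. Seeded at 2000 cells/well, grown 24 h, then exposed to a range of compound concentrations for 120 h. MTT at 0.5 mg/mL added for 4 h at 37 °C. Formazan dissolved in DMSO, absorbance read at 570 nm. IC50 is the mean of three determinations.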
# A-375 = test: Cytotoxicity against human A375 cells assessed as growth inhibition after 120 hrs by MTT assay; format: functional, cell-based; conditions: A-375, 120 h; outline: as §1
# HepG2 = test: Cytotoxicity against human HepG2 cells assessed as growth inhibition after 120 hrs by MTT assay; format: functional, cell-based; conditions: HepG2, 120 h; outline: as §1
# KETR3 = test: Cytotoxicity against human Ketr3 cells assessed as growth inhibition after 120 hrs by MTT assay; format: functional, cell-based; conditions: KETR3, 120 h; outline: as §1
# HT-29 [1] = test: Cytotoxicity against human HT-29 cells assessed as growth inhibition after 120 hrs by MTT assay; format: functional, cell-based; conditions: HT-29, 120 h; outline: as §1
# [2] = biological target: Serine/threonine-protein kinase B-raf (Homo sapiens, UniProt P15056); test: Inhibition of B-Raf (unknown origin) after 1 hr by ADP-Glo assay
# Chain of Serine/threonine-protein kinase B-raf (P15056 whole entry): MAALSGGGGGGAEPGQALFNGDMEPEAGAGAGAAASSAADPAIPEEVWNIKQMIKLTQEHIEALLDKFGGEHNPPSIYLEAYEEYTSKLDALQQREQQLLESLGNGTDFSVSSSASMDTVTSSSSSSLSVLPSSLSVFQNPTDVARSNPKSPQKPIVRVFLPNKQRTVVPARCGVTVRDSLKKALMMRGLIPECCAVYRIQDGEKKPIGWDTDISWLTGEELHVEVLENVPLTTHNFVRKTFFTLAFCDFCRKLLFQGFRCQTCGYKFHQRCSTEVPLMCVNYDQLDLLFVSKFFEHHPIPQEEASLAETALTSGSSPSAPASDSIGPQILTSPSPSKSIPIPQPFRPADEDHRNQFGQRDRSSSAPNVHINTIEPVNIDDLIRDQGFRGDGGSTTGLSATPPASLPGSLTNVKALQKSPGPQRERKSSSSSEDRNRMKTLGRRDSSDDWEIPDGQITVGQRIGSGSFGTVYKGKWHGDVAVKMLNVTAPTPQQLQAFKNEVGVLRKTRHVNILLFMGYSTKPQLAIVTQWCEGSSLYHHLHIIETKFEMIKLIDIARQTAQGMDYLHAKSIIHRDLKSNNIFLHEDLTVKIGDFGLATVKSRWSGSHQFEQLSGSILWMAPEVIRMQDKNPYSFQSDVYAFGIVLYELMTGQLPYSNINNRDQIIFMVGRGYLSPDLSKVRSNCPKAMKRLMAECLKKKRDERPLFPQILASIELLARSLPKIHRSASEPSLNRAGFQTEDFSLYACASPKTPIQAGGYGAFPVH
# [3] = biological target: RAF proto-oncogene serine/threonine-protein kinase (Homo sapiens, UniProt P04049); test: Inhibition of C-Raf (unknown origin) after 1 hr by ADP-Glo assay
# Chain of RAF proto-oncogene serine/threonine-protein kinase (P04049 whole entry): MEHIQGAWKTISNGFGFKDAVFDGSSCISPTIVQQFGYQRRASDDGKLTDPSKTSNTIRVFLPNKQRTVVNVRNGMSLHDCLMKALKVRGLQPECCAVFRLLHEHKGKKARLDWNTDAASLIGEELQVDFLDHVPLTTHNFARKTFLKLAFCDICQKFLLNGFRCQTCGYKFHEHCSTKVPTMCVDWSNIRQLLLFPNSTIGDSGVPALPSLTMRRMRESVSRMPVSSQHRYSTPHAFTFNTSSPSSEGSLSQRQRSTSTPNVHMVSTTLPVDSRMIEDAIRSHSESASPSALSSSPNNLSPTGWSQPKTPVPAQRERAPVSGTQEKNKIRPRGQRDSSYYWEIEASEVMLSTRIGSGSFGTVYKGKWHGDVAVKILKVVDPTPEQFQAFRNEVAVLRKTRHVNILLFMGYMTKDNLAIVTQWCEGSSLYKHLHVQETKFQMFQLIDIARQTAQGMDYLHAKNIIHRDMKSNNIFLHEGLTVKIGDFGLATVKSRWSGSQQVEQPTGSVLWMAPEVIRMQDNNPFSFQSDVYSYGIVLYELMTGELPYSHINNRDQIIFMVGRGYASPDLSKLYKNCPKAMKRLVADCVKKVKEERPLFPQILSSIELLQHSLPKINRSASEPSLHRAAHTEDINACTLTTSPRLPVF
# Outline: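 Run in duplicate. Kinase, substrate, ATP and compound reacted 1 h at 30 °C. ADP-Glo reagent was added to stop the reaction, followed by 40 min at 27 °C. Kinase detection reagent was then added for a further 30 min at the same temperature before luminescence reading.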
# HT-29 [4] = test: Potency index, ratio of sorafenib IC50 to compound IC50 for human HT-29 cells; format: functional
IC50 [2] [µM],IC50 [3] [µM],Compound,IC50 (MX1) [µM],IC50 (A-375) [µM],IC50 (HepG2) [µM],IC50 (KETR3) [µM],IC50 (HT-29 [1]) [µM],Ratio IC50 (HT-29 [4])
,,CNC(=O)/C=C/c1ccc(NC(=O)Nc2ccc(Cl)c(C(F)(F)F)c2)cc1,13.8,20.9,20.4,21.2,11.7,
,,CC(NC(=O)/C=C/c1ccc(NC(=O)Nc2ccc(Cl)c(C(F)(F)F)c2)cc1)c1ccccc1 (centres undefined),3.13,20.8,12.2,21.2,1.06,
,,CC(NC(=O)/C=C/c1ccc(NC(=O)Nc2cc(C(F)(F)F)ccc2Cl)cc1)c1ccccc1 (centres undefined),1.89,40.9,35.9,14.3,4.19,
,,O=C(/C=C/c1ccc(NC(=O)Nc2ccc(Cl)c(C(F)(F)F)c2)cc1)NC1CCC1,4.53,15.4,7.51,17.3,4.43,
,,CC1CN(C(=O)/C=C/c2ccc(NC(=O)Nc3ccc(Cl)c(C(F)(F)F)c3)cc2)CC(C)O1 (centres undefined),12.8,> 50,45.9,> 50,9.1,
,,CNC(=O)CCc1ccc(NC(=O)Nc2ccc(Cl)c(C(F)(F)F)c2)cc1,20.4,25.2,21,24,20.6,
,,CC(NC(=O)CCc1ccc(NC(=O)Nc2ccc(Cl)c(C(F)(F)F)c2)cc1)c1ccccc1 (centres undefined),> 50,> 50,> 50,> 50,26.5,
,,O=C(CCc1ccc(NC(=O)Nc2ccc(Cl)c(C(F)(F)F)c2)cc1)NC1CCC1,24,> 50,> 50,> 50,21.3,
,,CC1CN(C(=O)CCc2ccc(NC(=O)Nc3ccc(Cl)c(C(F)(F)F)c3)cc2)CC(C)O1 (centres undefined),> 50,> 50,> 50,> 50,> 50,
,,CNC(=O)/C(C)=C/c1ccc(NC(=O)Nc2ccc(Cl)c(C(F)(F)F)c2)cc1,> 50,> 50,44.3,> 50,> 50,
,,C/C(=C\c1ccc(NC(=O)Nc2ccc(Cl)c(C(F)(F)F)c2)cc1)C(=O)NC(C)c1ccccc1 (centres undefined),> 50,> 50,> 50,> 50,> 50,
,,C/C(=C\c1ccc(NC(=O)Nc2ccc(Cl)c(C(F)(F)F)c2)cc1)C(=O)N1CC(C)OC(C)C1 (centres undefined),> 50,> 50,> 50,> 50,> 50,
,,CNC(=O)/C=C(\C)c1ccc(NC(=O)Nc2ccc(Cl)c(C(F)(F)F)c2)cc1,> 50,> 50,> 50,> 50,> 50,
,,C/C(=C\C(=O)NC(C)c1ccccc1)c1ccc(NC(=O)Nc2ccc(Cl)c(C(F)(F)F)c2)cc1 (centres undefined),> 50,> 50,> 50,> 50,> 50,
,,C/C(=C\C(=O)N1CC(C)OC(C)C1)c1ccc(NC(=O)Nc2ccc(Cl)c(C(F)(F)F)c2)cc1 (centres undefined),> 50,46.2,> 50,> 50,26.2,
,,CNC(=O)/C=C/Oc1ccc(NC(=O)Nc2ccc(Cl)c(C(F)(F)F)c2)cc1,18.8,36.8,24.2,> 50,> 50,
,,CC(NC(=O)/C=C/Oc1ccc(NC(=O)Nc2ccc(Cl)c(C(F)(F)F)c2)cc1)c1ccccc1 (centres undefined),13.7,20.7,14.1,14.5,> 50,
,,CC(NC(=O)/C=C/Oc1ccc(NC(=O)Nc2cc(C(F)(F)F)ccc2Cl)cc1)c1ccccc1 (centres undefined),16.1,16,11.9,16.4,> 50,
,,CNC(=O)C#Cc1ccc(NC(=O)Nc2ccc(Cl)c(C(F)(F)F)c2)cc1,26.4,> 50,23.3,24.7,14,
,,CC(NC(=O)C#Cc1ccc(NC(=O)Nc2ccc(Cl)c(C(F)(F)F)c2)cc1)c1ccccc1 (centres undefined),12.8,16.8,20.5,21.4,4.92,
,,CC(NC(=O)C#Cc1ccc(NC(=O)Nc2cc(C(F)(F)F)ccc2Cl)cc1)c1ccccc1 (centres undefined),16.1,30.5,19,23.2,3.17,
,,CNC(=O)c1cccc(-c2ccc(NC(=O)Nc3ccc(Cl)c(C(F)(F)F)c3)cc2)c1,> 50,46.5,37.1,39.3,29.3,
> 50,> 50,CC(NC(=O)c1cccc(-c2ccc(NC(=O)Nc3ccc(Cl)c(C(F)(F)F)c3)cc2)c1)c1ccccc1 (centres undefined),5.24,5.17,5.67,6.46,6.32,
,,CC(NC(=O)c1ccc(-c2ccc(NC(=O)Nc3ccc(Cl)c(C(F)(F)F)c3)cc2)cc1)c1ccccc1 (centres undefined),4.63,12.8,16.8,19.3,5.96,
,,CC(NC(=O)c1ccc(-c2ccc(NC(=O)Nc3cc(C(F)(F)F)ccc3Cl)cc2)cc1)c1ccccc1 (centres undefined),17.7,16.9,18.4,16.8,6.57,
,,CC1CN(C(=O)c2ccc(-c3ccc(NC(=O)Nc4ccc(Cl)c(C(F)(F)F)c4)cc3)cc2)CC(C)O1 (centres undefined),> 50,> 50,31.1,41.9,2.05,8
,,CC1CN(C(=O)c2ccc(-c3ccc(NC(=O)Nc4cc(C(F)(F)F)ccc4Cl)cc3)cc2)CC(C)O1 (centres undefined),> 50,> 50,> 50,> 50,1.9,8
,,CNC(=O)c1cc(Oc2ccc(NC(=O)Nc3ccc(Cl)c(C(F)(F)F)c3)cc2)ccn1 [SORAFENIB],8.27,9.17,8.67,18.8,15.2,
